This is an account of results in the RNAGym collection of RNA variant scans (doi:10.1126/science.aae0568).

This sample holds only a part of the variants without activity.

The labels stand for the following.
B1: tRNA (parent)
chain: GUUCCGUUGGCGUAAUGGUAACGCGUCUCCCUCCUAAGGAGAAGACUGCGGGUUCGAGUCCCGUACGGAACG

In this series the parent is B1. Briefly: yeast fitness relative to wild type (ratio to wild type); higher = fitter; tRNA-Arg(CCU), competitive growth, 37 C, YPD. The method, boiled down: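 The tRNA-Arg(CCU) gene variants were made by chemical synthesis with a 3% per-site mutation rate at 69 sites and inserted at the native genomic locus of Saccharomyces cerevisiae. After pooling, the strains were competed in YPD at 37°C for 24 hours in six parallel replicates. Gene amplicons from the start population and each end population were read by 100-nucleotide paired-end sequencing, and Darwinian fitness relative to wild type was taken from genotype frequency changes. Genotypes needed ≥ 100 starting reads, and estimates < 0.5 were set to 0.5.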
A15U A20U C24U A65G A70C: the yeast fitness is no more than 0.5.

For the variant A15U C33G A43C G44U, the yeast fitness is no more than 0.5.

In the case of U16A C29G, the yeast fitness is 0.669.

As to A15C U47A, the yeast fitness was 1.09.

A15C U32A A65C: the yeast fitness was no more than 0.5.

As to A15U A42C G48A G50C, the yeast fitness is no more than 0.5.

With A15U U16G U35A U59A, the yeast fitness was no more than 0.5.

Regarding U16A G18A C31U, the yeast fitness is no more than 0.5.

For A15G A21C, the yeast fitness was determined as 0.709.

Consider A15C U26C G56A C61U, for which the yeast fitness was no more than 0.5.

On to A15U C66U A70C, for which the yeast fitness was determined as 0.566.

In the case of U16A A42C A69U, the yeast fitness came out at 0.505.

Consider U16A C24U C33U A36U A40U G56C A57G A69C, for which the yeast fitness is no more than 0.5.

For A15G A42G C61U, the yeast fitness amounted to 0.579.

On to A15U A21C U53C G56C A65G, for which the yeast fitness was determined as 0.77.

Consider A15G G17A A69C, for which the yeast fitness was 0.586.

Regarding A15G A20U G68A, the yeast fitness is 0.545.

With U16A A37G G39A C49A G50A G68C, the yeast fitness stood at 0.531.

For U16C A69G A70G, the yeast fitness was 0.745.

In the case of A15U A40C C49U, the yeast fitness stood at 0.528.

Turning to A15G A36U U59A, the yeast fitness is no more than 0.5.

Turning to A15G G18A U54A, the yeast fitness was no more than 0.5.

For the variant U16A U32A A40C U53A, the yeast fitness was found to be 0.551.

For the variant U16A C22G A69U, the yeast fitness was 0.791.

As for U16A A40U, the yeast fitness amounted to 1.

In the case of A15U A57U A65C, the yeast fitness was 0.586.

Take A15G G23A A36G C55A: the yeast fitness was no more than 0.5.

For U16A A36G A57U A70G, the yeast fitness was no more than 0.5.

As to A15G A36C, the yeast fitness came to 0.515.

Take A15U G17A C46U C62U: the yeast fitness is 0.865.

Turning to A15U U47C C49G C55U A65U, the yeast fitness amounted to 0.531.

Turning to A15G U64G A69C, the yeast fitness turned out to be 0.564.

On to A15C U35C C46G, for which the yeast fitness came out at 0.67.

Consider A15G G67A A69C, for which the yeast fitness was found to be 0.767.

With A15G G23A C60U, the yeast fitness is no more than 0.5.

For A15C U47G G52C, the yeast fitness was no more than 0.5.

With U16A G41A A70U, the yeast fitness stood at 0.666.

For the variant A15G U35G A43G C66U, the yeast fitness was no more than 0.5.

On to A15G A45U, for which the yeast fitness was 0.987.

For U16A C29G U32A A36G C49U G51A, the yeast fitness is no more than 0.5.

In the case of A15G C24G C49U, the yeast fitness came to 0.541.

Regarding A15G C29A U47G U54A G58A, the yeast fitness is no more than 0.5.

As to U16A U35C, the yeast fitness stood at 0.91.

For A15G C49U, the yeast fitness turned out to be 1.07.

With U16A C62U, the yeast fitness amounted to 0.918.

In the case of A15G C31G A40U C60G G67A, the yeast fitness worked out at 0.529.

For A15G G56A C62U A70C, the yeast fitness came to 0.543.

On to U16A C30U A45G, for which the yeast fitness was no more than 0.5.

For A15U U28A C46A, the yeast fitness stood at 0.507.

Regarding A15U G39A, the yeast fitness was 0.667.

For the variant A15G A20C C62G, the yeast fitness came to 0.731.

In the case of A15U A40U G52A G68A, the yeast fitness was 0.596.

Take A15U G18C: the yeast fitness is 0.589.

Regarding A15C U28C G48C G68U A69U, the yeast fitness was no more than 0.5.

On to A15C G52A A57U C60U A65G G68A, for which the yeast fitness was no more than 0.5.

U16A C24A A43G: the yeast fitness was no more than 0.5.

For the variant A15U C33G C49A C60G, the yeast fitness was no more than 0.5.

For A15G U16G G39A A45C C61A, the yeast fitness was no more than 0.5.

As for A15C U35A, the yeast fitness came to 0.599.

On to U16A C31G A65U A70G, for which the yeast fitness is no more than 0.5.

As to U16A G18C U26A U47C A65C, the yeast fitness is no more than 0.5.

For the variant A15G U35A G48A A57G C62G, the yeast fitness was no more than 0.5.

With A15U C24U G25C A37U A40C U53C G58C, the yeast fitness was no more than 0.5.

As for U16A G18A G56A G67C, the yeast fitness was no more than 0.5.

With A15G U28C C30U A36C A45U G50C, the yeast fitness is no more than 0.5.

A15U C22G C31U G50A: the yeast fitness is no more than 0.5.

Turning to U16A A37U C55G G56C, the yeast fitness was no more than 0.5.

Turning to A15U A45C C46A G67A, the yeast fitness is no more than 0.5.

For A15G C30G A42C A43C C46G A65C, the yeast fitness was no more than 0.5.

Regarding U16A U28C U47C, the yeast fitness is 0.79.

As for A15G C29A C34G, the yeast fitness was no more than 0.5.

In the case of A15U C46A C61G A69G, the yeast fitness was no more than 0.5.

Regarding U16A A43C A45G, the yeast fitness came out at 0.988.

For A15G G25A A37G A70C, the yeast fitness was determined as 0.522.

In the case of U16A A21U C30A G38A C55A A65C, the yeast fitness is no more than 0.5.

With A15G A36G G56U C62U, the yeast fitness was no more than 0.5.

A15G C30G C31A C66U: the yeast fitness is no more than 0.5.

Turning to A15U G17C A45U C49G C55U A70U, the yeast fitness was no more than 0.5.

Take A15G C61A A69U: the yeast fitness was 0.643.

As for A15U A20C C46G G50C C61G, the yeast fitness is 0.604.

A15G G18A A69U: the yeast fitness stood at 0.648.

A15U C62U: the yeast fitness stood at 0.787.

A15C U47A G52C: the yeast fitness was determined as 0.539.

A15U G18C A21G U59A C61G: the yeast fitness is no more than 0.5.

For A15G G58A G68C, the yeast fitness turned out to be 0.596.

For the variant U16A U53A A57G, the yeast fitness was no more than 0.5.

With U16A U28C A70C, the yeast fitness came to 0.569.

Take A15G C24A C66U: the yeast fitness was no more than 0.5.

As to A15U C29A C34G U59A A69C, the yeast fitness is no more than 0.5.

As to A15G A57U A65U, the yeast fitness is no more than 0.5.

Take A15G G48A A65C: the yeast fitness was determined as 0.686.

Regarding A15U C24A C34G G39U A65G, the yeast fitness is 0.651.

In the case of A15G U26G C30U G52A, the yeast fitness was no more than 0.5.

As for A15G C33U G50A, the yeast fitness was no more than 0.5.

As for U16A U26A C30G U59C, the yeast fitness was no more than 0.5.

Regarding A15G C60G A69C, the yeast fitness came to 0.585.

Consider U16A C24A C30G C34U G56C, for which the yeast fitness came out at 0.634.

Take U16A A37C G48C: the yeast fitness was 0.546.

Regarding A15G C24A C34G A65U, the yeast fitness is no more than 0.5.

As for A15G C24G U28A G52C A65C, the yeast fitness was no more than 0.5.

For A15U C30U A37G U59A, the yeast fitness was no more than 0.5.

As to U16A U26A C49G C61A, the yeast fitness is 0.586.

In the case of A15U U32A G50A G51A G56C C61G, the yeast fitness stood at 0.538.

As to U16A G41C A45C, the yeast fitness is no more than 0.5.

For the variant U16A G39A A42G C55A C62A, the yeast fitness was no more than 0.5.

For the variant A15U C29A C55A, the yeast fitness was no more than 0.5.

On to A15U C49G C55U A65U, for which the yeast fitness worked out at 0.56.

In the case of U16A C31A A40C G52C, the yeast fitness is no more than 0.5.

As to A15U C24G C66U, the yeast fitness was 0.608.

With A15U G25A, the yeast fitness was determined as 1.

A15U G38C G39A A43C U59A C60U: the yeast fitness was no more than 0.5.

Consider U16A C46G A70G, for which the yeast fitness came to 0.604.

Turning to A15G G41C G51C C61G, the yeast fitness is 0.726.

Turning to A15U A21G C24U C33U A40C A43C C49U C61U, the yeast fitness was found to be 0.516.

Consider A15G C24A C46A, for which the yeast fitness amounted to 0.64.

For A15G C31U C60U, the yeast fitness came out at 0.543.

For the variant A15U G25A C33G C62G, the yeast fitness was no more than 0.5.

Regarding A15C U53G, the yeast fitness turned out to be 0.621.

Take A15U G18C C34G A42G G52C: the yeast fitness came out at 0.575.

A15C U47C A69U: the yeast fitness came to 0.551.

A15C U47A A65C: the yeast fitness was 0.561.

As for A15U G18A C33G A42C, the yeast fitness is no more than 0.5.

Take U16A A21U C33G: the yeast fitness was no more than 0.5.

Regarding A15U C24U G44A, the yeast fitness was 0.503.

In the case of A15G U47C G68C, the yeast fitness is no more than 0.5.

Consider U16A A20C, for which the yeast fitness was determined as 1.02.

With A15G U26A C66A, the yeast fitness was no more than 0.5.

As for A15G G48A C62U, the yeast fitness was 1.03.

On to A15G C49A G56A, for which the yeast fitness was determined as 0.506.

Turning to A15G G17A C33U, the yeast fitness was no more than 0.5.

For the variant A15G A42C G51C G67C, the yeast fitness was no more than 0.5.

Consider A15U C31U C33U G67A, for which the yeast fitness worked out at 0.642.

In the case of A15U C30U, the yeast fitness was determined as 0.859.

U16C A37G A42C A69U: the yeast fitness was no more than 0.5.

A15G U28C U35A G38A C46G C62U G67U: the yeast fitness was no more than 0.5.

With A15C U59A C61A, the yeast fitness came out at 0.698.

A15U C29U: the yeast fitness is 0.749.

A15G C30U C55U: the yeast fitness was no more than 0.5.

A15G G39A A40G A57C: the yeast fitness amounted to 0.534.

As to U16A G52A A57C, the yeast fitness is 0.571.

With A15G G23C G44A, the yeast fitness is no more than 0.5.

Turning to U16A C30U A57U, the yeast fitness is no more than 0.5.

Regarding A15C G51C C61U, the yeast fitness is no more than 0.5.

Consider A15U C24U A65G, for which the yeast fitness worked out at 0.53.

With U16A C55U A57C, the yeast fitness is no more than 0.5.

Consider U16A A36G G51A, for which the yeast fitness is no more than 0.5.

Turning to U16A G18A C31U A65G, the yeast fitness amounted to 0.548.

U16A A45C: the yeast fitness is 0.994.

As to A15G G18C, the yeast fitness was 0.7.

Turning to A15G U35C, the yeast fitness was found to be 0.892.

Turning to A15U G52C A65U G67C, the yeast fitness is no more than 0.5.

In the case of A15U G25A C55G, the yeast fitness was determined as 0.555.

For the variant A15G C29G C31G A37C C66A, the yeast fitness is no more than 0.5.

For the variant A15G A42U, the yeast fitness is 0.971.

On to A15G G17A G48A, for which the yeast fitness stood at 0.681.

As to A15U A40G C46U, the yeast fitness came out at 0.697.

Consider A15C U59G, for which the yeast fitness turned out to be 0.673.

Turning to A15U G38C G39A A43C A57U, the yeast fitness is no more than 0.5.

On to U16A U47C, for which the yeast fitness turned out to be 1.01.

For A15G C29G C33A G67A, the yeast fitness came to 0.569.

U16A C55A A69C: the yeast fitness was no more than 0.5.

Turning to U16A C22U C55A, the yeast fitness is 0.808.

Consider A15U G25C C34A, for which the yeast fitness is 0.941.

For the variant U16A C24G, the yeast fitness amounted to 0.528.

Consider U16C A40C A57U G68A, for which the yeast fitness came to 0.641.

Take A15U C24A G25A U47C G52C A65U: the yeast fitness was no more than 0.5.

In the case of A15G U64A, the yeast fitness was 0.706.
